CAL PDZ FP-1: blocks peptide binding to human CAL PDZ domain. purified CAL PDZ, TMR-peptide fluorescence polarization, 1 h. inhibition, % at 20 µM. 0.02% of 330,000 active. AID 504414;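 active = highest replicate inhibition of at least 40%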
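System: tagged CAL PDZ domain. Schedule: 1 h room-temperature incubation prior to read. Signal: fluorescence polarization (mP). Measure: percent inhibition from loss of millipolarization.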
CAL PDZ FP-2: blocks peptide binding to the human CAL PDZ domain; purified CAL PDZ, TMR-peptide fluorescence polarization, 1 h; inhibition, % at 24.9 µM; 0.92% of 300,000 active;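 active = mean inhibition of at least 30% with at least half of replicates also reaching 30%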
Tn6 DDE FP: disrupts Tn6 cyclic peptide binding to fibrin D-Dimer-E complex; Fibrin DD(E) TRITC-Tn6 fluorescence polarization displacement; P02675; inhibition, % at 8.3 µM; 0.21% of 370,000 active;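 active = inhibition above a per-campaign cutoff: mean of compounds within control limits plus 3 SD, cut at about 15% in these data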
Target sequence (P02675 whole entry, looked up): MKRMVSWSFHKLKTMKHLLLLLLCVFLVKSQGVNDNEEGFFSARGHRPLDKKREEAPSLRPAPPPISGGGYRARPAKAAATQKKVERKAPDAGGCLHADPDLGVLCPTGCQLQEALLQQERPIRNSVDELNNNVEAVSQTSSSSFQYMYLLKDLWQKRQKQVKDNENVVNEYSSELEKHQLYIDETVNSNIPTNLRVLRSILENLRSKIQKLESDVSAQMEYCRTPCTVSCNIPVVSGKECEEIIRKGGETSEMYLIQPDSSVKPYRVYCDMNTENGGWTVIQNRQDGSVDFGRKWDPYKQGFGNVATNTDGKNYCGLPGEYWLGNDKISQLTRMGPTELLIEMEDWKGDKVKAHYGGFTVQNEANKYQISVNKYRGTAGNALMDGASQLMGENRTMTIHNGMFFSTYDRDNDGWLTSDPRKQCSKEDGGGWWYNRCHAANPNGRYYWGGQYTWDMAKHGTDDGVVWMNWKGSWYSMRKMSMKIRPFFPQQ
Tn7 DDE FP: inhibitors of Tn7 peptide binding to human fibrin DD(E); P02675; FP displacement of FITC-Tn7 peptide from fibrin DD(E); 0% = median of compound wells per plate; inhibition, % at 8.3 µM; 0.13% of 370,000 active; AID 720508;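 active = inhibition above the mean of compounds falling within the control limits plus 3 SD of them, cut at about 14% in these data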
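Test system: human clot-derived fibrin DD(E) complex / Quantity: 2 µM final DD(E) protein / Incubation: 10 min plus 3 h, room temperature / Measured by: fluorescence polarization / Benchmarks: high control of 10 µM Aha-Tn7 peptide / Replicates: singlicate testing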
Arr AP2 block: inhibitors of human beta-arrestin and AP2 interaction. inhibition, % at 10 µM. FITC-arrestin peptide / GST-AP2 beads, flow cytometry; AP2 beta2 appendage carries R879A mutation. 0.31% of 340,000 active;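 active = inhibition above a set limit, near 3 SD of compounds lacking own fluorescence, cut at about 54% in these data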
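System: GST-AP2 R879A glutathione beads; medium: PBS, Tween 20 0.05%, BSA 0.1%; reagent: fluorescein-tagged arrestin peptide at 50 nM final; schedule: pre-incubation 12 min, peptide binding 1 h, room temperature; detection: flow cytometry, FL1 (488/535 nm); read-out: inhibition as reduced fluorescein signal on beads, percent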
Tn7 DDE conf: confirmation of inhibitors of Tn7 binding to human fibrin DD(E); shares compounds with Tn7 DDE FP; FP displacement of TRITC-Tn7 peptide from DD(E); 0% set at plate's compound-well median; inhibition, % at 8.3 µM; 5% of 460 active; AID 720628;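 active = inhibition above the campaign cutoff, the mean of compounds within control limits plus 3 SD, cut at about 14% in these data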;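 also: displacers lower polarization since freed probe rises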
DDE Tn7 FP ctr: counter-screen hit for Tn7 peptide-fibrin DD(E) binding disruption. shares compounds with Tn7 DDE FP. TRITC-Tn7 probe displacement, fluorescence polarization. inhibition, % at 8.3 µM. 3% of 460 active;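 active = inhibition above the cutoff, the mean of compounds lying between the control bounds plus 3 SD of those compounds, cut at about 17% in these data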
Of the large screens only hits and unclear results are named; the others gave an inactive call (follow-up assays come after a bar, where shown); ! = not confirmed by another sample. Only some compounds are listed: those with a hit (about 1.4% of all), similar ones and a draw of the others.

Fc1ccccc1Cn1cc(C(=S)N2CCOCC2)c2ccccc21	none
C/C(=N\NC(=O)Cn1cnc2ccccc21)c1cccs1	Tn7 DDE FP 17 | Tn7 DDE conf inactive | DDE Tn7 FP ctr inactive
CN(C)c1ccc(S(=O)(=O)N2CCCCC2)cc1NC(=O)CN1C(=O)NC(C)(c2ccccc2)C1=O (stereo not given)	none
CCN(C(=O)C1CCCN1S(=O)(=O)c1cccnc1)c1ccccc1 (stereo not given)	none (no result: CAL PDZ FP-1, CAL PDZ FP-2, Arr AP2 block)
N#CC1=C(N)C(C#N)(C#N)[C@H](c2c(F)cccc2F)[C@H]2CC3(CC=C12)OCCO3	Tn7 DDE FP 16 (no result: CAL PDZ FP-2) | Tn7 DDE conf inactive | DDE Tn7 FP ctr inactive
Cc1ccc(-c2nc(CS(=O)CC(=O)NC(C)CCc3ccccc3)c(C)o2)cc1 (stereo not given)	none
CC(=O)Nc1cccc(C(=O)N/N=C/c2ccc(F)cc2)c1	none
COc1ccc(CC(NC(C)=O)C(=O)NC2CCN(c3c(Cc4ccccc4)c(C)nc4ncnn34)CC2)c(OC)c1 (stereo not given)	Tn7 DDE FP 14 (no result: CAL PDZ FP-2) | Tn7 DDE conf inactive | DDE Tn7 FP ctr inactive
COC(=O)C1CN(C2CCCC2)CCS(=O)(=O)N1Cc1ccc(C(F)(F)F)cc1 (stereo not given)	none (no result: CAL PDZ FP-1, CAL PDZ FP-2, Arr AP2 block)
COc1ccc(S[C@]2(C(=O)N3CCN(c4ncccn4)CC3)CC(=O)N(c3ccc(Cl)cc3)[C@@H]2c2ccc(OC)cc2)cc1	none (no result: CAL PDZ FP-1, CAL PDZ FP-2, Arr AP2 block)
CCOC(=O)C1(Cc2ccccc2)CCN(Cc2cccc(C#N)c2)CC1	none (no result: CAL PDZ FP-1, CAL PDZ FP-2, Arr AP2 block)
CC1=CC(C)(C)NC(=S)N1c1cccc(C)c1	Tn7 DDE FP 14! | Tn7 DDE conf inactive | DDE Tn7 FP ctr inactive
COc1ccc(OC)c(/C=C/C(=O)OCC(=O)Nc2nnc(-c3ccccc3)o2)c1	Tn7 DDE FP 14 (no result: CAL PDZ FP-2) | Tn7 DDE conf inactive | DDE Tn7 FP ctr inactive
Cc1ccc(C2=CCN(C)C(=O)N2c2ccc(Br)cc2)cc1	none (no result: CAL PDZ FP-1, CAL PDZ FP-2, Arr AP2 block)
COC(=O)[C@]12C[C@H](CC(=O)NCc3cccc4ccccc34)C(=O)N(CCc3ccc(OC)c(OC)c3)C1=C[C@H](COCc1ccccc1)O[C@@H]2C	none (no result: CAL PDZ FP-1, CAL PDZ FP-2, Arr AP2 block)
N/C(=N\OC(=O)c1ccc2c(c1)OCO2)c1ccncc1	CAL PDZ FP-2 48, Tn7 DDE FP 15 | Tn7 DDE conf inactive | DDE Tn7 FP ctr inactive
CN(/N=C/c1ccc(O)cc1O)c1ncc(C(F)(F)F)cc1Cl	none
Cc1ccc(S(=O)(=O)N2CCCC2C(=O)N2CCN(c3ccccc3)CC2)cc1 (stereo not given)	none (no result: CAL PDZ FP-1, CAL PDZ FP-2, Arr AP2 block)
CCOC(=O)C1(Cc2cccc(F)c2)CCN(Cc2ccon2)CC1	Tn7 DDE FP 14 | Tn7 DDE conf inactive | DDE Tn7 FP ctr inactive
CCC(CC)C(=O)c1c[nH]c(C(=O)NCc2ccccc2)c1	Tn7 DDE FP 14 | Tn7 DDE conf inactive | DDE Tn7 FP ctr inactive
COc1cc2c(c(OC)c1OC)-c1ccc(NCc3ccccc3)c(=O)cc1C(NC(C)=O)CC2 (stereo not given)	Tn7 DDE FP 15 (no result: CAL PDZ FP-1, CAL PDZ FP-2, Arr AP2 block) | Tn7 DDE conf inactive | DDE Tn7 FP ctr inactive
Cc1onc(-c2ccccc2Cl)c1C(=O)NCC1CCCO1 (stereo not given)	none
C=CCC(=O)NC1CCCc2c1cnn2-c1cc(F)cc(F)c1 (stereo not given)	Tn7 DDE FP 15 | Tn7 DDE conf inactive | DDE Tn7 FP ctr inactive
COc1ccc(S[C@]2(C(=O)N(C)C)CC(=O)N(c3ccc(Cl)cc3)[C@@H]2c2ccc(OC)cc2)cc1	none (no result: CAL PDZ FP-1, CAL PDZ FP-2, Arr AP2 block)
COc1ccc(CN2C(=O)c3ccccc3C2OC)cc1 (stereo not given)	none (no result: CAL PDZ FP-2)
CC(OC(=O)c1ccco1)C(=O)Nc1ccc(Cl)cn1 (stereo not given)	Tn7 DDE FP 15 | Tn7 DDE conf inactive | DDE Tn7 FP ctr inactive
O=c1[nH]c(-[n+]2ccccc2)c(/C=N/NC([S-])=Nc2ccccc2)s1	Tn7 DDE FP 15 | Tn7 DDE conf inactive | DDE Tn7 FP ctr inactive
COCCN(C(=O)c1ccc(-c2ccc([N+](=O)[O-])cc2)o1)c1c(N)n(CC(C)C)c(=O)[nH]c1=O	Tn7 DDE FP 14 | Tn7 DDE conf inactive | DDE Tn7 FP ctr inactive
Cc1ccc2c(c1)[C@H]1[C@H](CO2)[C@H](c2ccccc2)[C@]2(C)C(=O)N(Cc3ccc(F)cc3)CC(=O)N12	Tn7 DDE FP 27 | Tn7 DDE conf 14 | DDE Tn7 FP ctr inactive
O=C(c1oc2ccccc2c1N1CCCCC1)N1CCCCC1	Tn7 DDE FP 15 (no result: CAL PDZ FP-1) | Tn7 DDE conf inactive | DDE Tn7 FP ctr inactive
CCCCOCCCNC(=O)C[C@H]1C[C@@]2(C(=O)OC)C(=C[C@H](COCc3ccccc3)O[C@@H]2C)N(Cc2ccco2)C1=O	none (no result: CAL PDZ FP-1, CAL PDZ FP-2, Arr AP2 block)
Cc1cc(C)n(C(=O)c2cccc(S(=O)(=O)N3CCCCC3)c2)n1	none
Oc1cccc(Nc2ccccc2)c1	Tn7 DDE FP 14 | Tn7 DDE conf inactive | DDE Tn7 FP ctr inactive
COc1cc(C)c(Cl)c(C)c1S(=O)(=O)NCc1ccc2c(c1)OCO2	Tn7 DDE FP 16 | Tn7 DDE conf inactive | DDE Tn7 FP ctr inactive
COC(=O)c1cc(-c2ccc(OC)c(OC)c2)c(=O)n2c1CCC2	none (no result: CAL PDZ FP-1, CAL PDZ FP-2, Arr AP2 block)
COc1cccc(NC(=O)Nc2nc3ncccn3c2-c2ccc(C(F)(F)F)cc2)c1	none (no result: CAL PDZ FP-1, CAL PDZ FP-2, Arr AP2 block)
COc1ccc(C(C)(C)C)cc1NC(=O)c1cncc(Br)c1	Tn7 DDE FP 16 | Tn7 DDE conf inactive | DDE Tn7 FP ctr inactive
C#CCn1cc(/C=N/NC(=O)COc2cccc3cccnc23)c2ccccc21	Tn7 DDE FP 14 | Tn7 DDE conf inactive | DDE Tn7 FP ctr inactive
Clc1ccc([C@H]2OC[C@@]3(CNCC4CC4)CS[C@H](c4ccc(Cl)cc4)N23)cc1	none (no result: CAL PDZ FP-1, CAL PDZ FP-2, Arr AP2 block)

Source: PubChem BioAssay (several laboratories)
